Each structure is given as a SMILES string.

In general, Ki refers to the dissociation constant of the complex between target and ligand, obtained from inhibition or displacement. Usually inhibition stands for the percentage by which the read-out fell short of the control. In general, IC50 refers to the concentration needed to halve the response being measured.

The target of data set [1] is T1, Adenosine receptor A3 (Homo sapiens, UniProt P0DMS8).
T1 sequence (P0DMS8 whole entry): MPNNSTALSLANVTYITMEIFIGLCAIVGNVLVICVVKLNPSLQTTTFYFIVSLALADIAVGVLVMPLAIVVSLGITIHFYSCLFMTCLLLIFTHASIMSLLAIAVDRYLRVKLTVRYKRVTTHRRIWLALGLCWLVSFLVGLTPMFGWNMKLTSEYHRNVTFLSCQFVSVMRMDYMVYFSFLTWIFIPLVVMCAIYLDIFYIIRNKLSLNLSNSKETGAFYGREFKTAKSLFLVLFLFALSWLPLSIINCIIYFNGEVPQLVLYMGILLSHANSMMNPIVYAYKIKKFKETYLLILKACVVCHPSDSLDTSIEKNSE
Put plainly: Displacement of [3H]PSB11 from recombinant human adenosine A3 receptor expressed in CHO cells. Format: cell-based. In general terms: Displacement assays read how much labelled ligand stays bound in the presence of the test substance.

The target of data set [2] is T2, Adenosine receptor A1 (Homo sapiens) (UniProt P30542).
T2 sequence (whole entry): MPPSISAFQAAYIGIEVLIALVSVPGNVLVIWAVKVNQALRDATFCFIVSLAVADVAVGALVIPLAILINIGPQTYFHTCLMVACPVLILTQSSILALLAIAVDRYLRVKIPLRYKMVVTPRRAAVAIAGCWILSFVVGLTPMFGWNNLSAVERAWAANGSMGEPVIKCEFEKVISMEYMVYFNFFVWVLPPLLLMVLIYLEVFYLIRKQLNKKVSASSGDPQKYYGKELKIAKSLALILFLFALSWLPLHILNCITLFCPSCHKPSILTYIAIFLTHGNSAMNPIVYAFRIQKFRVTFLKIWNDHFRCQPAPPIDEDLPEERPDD
In words: Displacement of [3H]CCPA from recombinant human adenosine A1 receptor expressed in CHO cells at 1 uM relative to control. Format: cell-based. The method in brief: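 Purchased membranes of CHO cells expressing human A1 ([3H]CCPA) or human A3 ([3H]PSB-11). A single high compound concentration is screened first; for potent compounds, full inhibition curves spanning 3 orders of magnitude. At least three independent experiments.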

Data set [3] is described as follows: Antioxidant activity assessed as increase in total ferric ion reducing activity at 1000 uM using FeCl3.6H2O and TPTZ incubated for 10 mins under dark condition by FRAP assay relative to control. In kind it is functional. Also on record: scale not given: the % may be the effect or the level left. The method in brief: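 FRAP reagent made by mixing 10 parts 300 mM acetate buffer pH 3.6, 1 part 10 mM TPTZ in 40 mM HCl and 1 part 20 mM FeCl3·6H2O. Reagent mixed with compound solution, 10 min at room temperature in the dark. Ferrous-TPTZ complex read at 593 nm. Result is absorbance increase versus solvent sample. FeSO4·7H2O standard curve, 37.5–1200 μM.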

The target in data set [4] is T3, Adenosine receptor A2b (Homo sapiens) (UniProt P29275).
T3 sequence (whole entry): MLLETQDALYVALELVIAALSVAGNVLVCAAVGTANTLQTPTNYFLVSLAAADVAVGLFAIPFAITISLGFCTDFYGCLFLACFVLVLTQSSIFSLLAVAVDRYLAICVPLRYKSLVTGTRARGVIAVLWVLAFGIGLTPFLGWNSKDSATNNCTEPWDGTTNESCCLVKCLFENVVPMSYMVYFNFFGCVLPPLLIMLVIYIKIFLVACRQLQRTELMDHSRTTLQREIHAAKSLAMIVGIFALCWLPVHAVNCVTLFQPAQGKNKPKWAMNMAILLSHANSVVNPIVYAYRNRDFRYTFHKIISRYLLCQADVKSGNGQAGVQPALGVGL
In words: Displacement of [3H]PSB603 from recombinant human adenosine A2b receptor expressed in HEK293 cells at 1 uM relative to control. In kind it is cell-based. The method in brief: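 Purchased membranes of HEK cells expressing human A2A ([3H]MSX-2) or human A2B ([3H]PSB-603). A single high compound concentration is screened first; for potent compounds, full inhibition curves spanning 3 orders of magnitude. At least three independent experiments.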

Data set [5] concerns HepG2. In words: Hepatotoxicity against human HepG2 cells assessed as reduction in cell viability at 0.5 to 1 uM measured after 72 hrs by CellTiter96 Aqueous non-radioactive cell proliferation assay. Particulars: hepg2, 72 h. Format: toxicity, cell-based. The method, boiled down: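 HepG2 cells seeded at 1.5×10^4 cells/well in MEM with 4.5 g/L glucose and 10% FBS, grown 24 h at 37 °C, 5% CO2. Compounds diluted in the same medium and applied for 72 h. CellTiter 96 AQueous reagent then added for 2 h, absorbance read at 490 nm. One-way ANOVA with Bonferroni post test.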

In data set [6] the target is T4, Amine oxidase [flavin-containing] B (Homo sapiens, UniProt P27338).
T4 sequence (P27338 whole entry): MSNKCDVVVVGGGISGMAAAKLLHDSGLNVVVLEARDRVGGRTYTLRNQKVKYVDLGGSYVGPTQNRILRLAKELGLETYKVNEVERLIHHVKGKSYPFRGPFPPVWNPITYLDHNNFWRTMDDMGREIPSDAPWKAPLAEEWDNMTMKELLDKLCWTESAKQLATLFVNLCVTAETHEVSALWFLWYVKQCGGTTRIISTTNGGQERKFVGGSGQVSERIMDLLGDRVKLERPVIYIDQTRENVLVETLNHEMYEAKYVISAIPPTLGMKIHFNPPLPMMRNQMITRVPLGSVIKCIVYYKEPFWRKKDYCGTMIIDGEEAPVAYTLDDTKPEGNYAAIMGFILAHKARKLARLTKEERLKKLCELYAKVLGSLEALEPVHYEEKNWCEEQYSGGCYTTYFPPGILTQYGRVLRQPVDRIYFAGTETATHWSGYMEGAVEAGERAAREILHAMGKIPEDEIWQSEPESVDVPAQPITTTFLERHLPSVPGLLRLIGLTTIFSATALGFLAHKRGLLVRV
In words: Inhibition of recombinant human MAOB expressed in baculovirus infected BTI insect cells using p-tyramine as substrate preincubated for 30 mins followed by substrate addition and measured over 45 mins by horseradish peroxidase-Amplex Red-coupled fluorometric assay. The method in brief:
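Human recombinant MAO-A or MAO-B enzyme. Activity detected fluorometrically with the Amplex Red monoamine oxidase assay.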

For `Cn1c(=O)c2c(nc3n2CCCCN3Cc2ccc(Cl)c(Cl)c2)n(C)c1=O`, in data set [1], the Ki was above 1000 nM. Also, the inhibition in data set [2] is 21%; in data set [4], 40%. The Activity in data set [3] is 0.59%; in data set [5], “Toxic”. In data set [6], the IC50 stood at 83 nM.
